Measured values published in ChEMBL document CHEMBL1125363, “Novel piperidine sigma receptor ligands as potential antipsychotic drugs” (J Med Chem, 1992).

How the values were obtained:
Mus musculus [1] = organism: Mus musculus; assay: Potency was tested using Anti mescaline test(Intra peritoneal); type: functional
How it was run: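 Mouse mescaline-antagonism test with the test compound given intraperitoneally. Read-out is the ED50 in mg/kg ip.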

[2] = target: Sigma non-opioid intracellular receptor 1 (Mus musculus, UniProt O55242); assay: In vitro binding affinity for the mouse sigma opioid receptor
Sequence of Sigma non-opioid intracellular receptor 1 (O55242 whole entry): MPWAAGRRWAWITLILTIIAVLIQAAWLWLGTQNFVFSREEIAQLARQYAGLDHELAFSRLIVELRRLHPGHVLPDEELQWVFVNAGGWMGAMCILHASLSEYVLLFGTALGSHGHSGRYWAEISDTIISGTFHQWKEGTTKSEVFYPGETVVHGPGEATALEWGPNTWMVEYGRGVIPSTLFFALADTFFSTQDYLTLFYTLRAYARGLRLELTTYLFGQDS

D(2) dopamine receptor = D(2) dopamine receptor (Mus musculus, UniProt P61168); assay: In vitro binding affinity towards dopamine receptor D2
Sequence of D(2) dopamine receptor (P61168 whole entry): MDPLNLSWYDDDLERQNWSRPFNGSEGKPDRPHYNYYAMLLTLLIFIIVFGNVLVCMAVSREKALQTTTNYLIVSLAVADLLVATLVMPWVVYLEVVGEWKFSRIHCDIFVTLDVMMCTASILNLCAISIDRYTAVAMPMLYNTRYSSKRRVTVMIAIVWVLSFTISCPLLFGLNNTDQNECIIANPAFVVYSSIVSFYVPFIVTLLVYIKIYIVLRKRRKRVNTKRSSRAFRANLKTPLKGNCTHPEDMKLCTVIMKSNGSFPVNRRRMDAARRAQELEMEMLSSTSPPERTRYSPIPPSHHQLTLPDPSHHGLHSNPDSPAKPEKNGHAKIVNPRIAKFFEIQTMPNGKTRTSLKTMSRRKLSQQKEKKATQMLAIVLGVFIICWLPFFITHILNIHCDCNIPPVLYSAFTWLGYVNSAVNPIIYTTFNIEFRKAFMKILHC

[3] = target: Serotonin 2 (5-HT2) receptor (Mus musculus, UniProt Q02152+P34968+P35363); assay: In vitro binding affinity for serotonin 5-hydroxytryptamine (5-HT) 2 receptors; type: protein assay
[4] = Oral potency by using Anti aggression test; type: functional
How it was run: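 Mice were held in prolonged isolation, then exposed to intruders. The aggressive response was scored after oral dosing of the test compound. Potency is the ED50 in mg/kg po.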

Rattus norvegicus [5] = organism: Rattus norvegicus; assay: Oral potency tested using 5HTP induced head twitch test; type: functional
Mus musculus [6] = organism: Mus musculus; assay: Oral potency tested by using anti-mescaline test; type: functional
How it was run: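 Mice; mescaline was given to evoke hallucinogen-type behaviour, and the test compound was dosed orally to antagonise it. Potency is the ED50 in mg/kg po. Some ED50s are the average of three measurements.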

Mus musculus [7] = organism: Mus musculus; assay: Oral potency tested using apomorphine induced climbing test; type: functional
Mus musculus [8] = organism: Mus musculus; assay: Oral potency by using Anti aggression test
Rattus norvegicus [9] = organism: Rattus norvegicus; assay: The compound was tested for blocking the rotation induced by (+)-SKF 10047 in brain-lesioned rats.; type: functional
How it was run: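 Rats with brain lesions were challenged with (+)-SKF 10047 to induce rotation. The test compound was given orally to block rotation. Reported as the ED50 in mg/kg po.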

Structure (SMILES)	ED50 (Mus musculus [1])	Ki [2]	IC50 (D(2) dopamine receptor)	Ki [3]	ED50 [4]	ED50 (Rattus norvegicus [5])	ED50 (Mus musculus [6])	ED50 (Mus musculus [7])	ED50 (Mus musculus [8])	ED50 (Rattus norvegicus [9])
CC(C)(C)c1ccc(COCCC2CCN(Cc3ccccc3)CC2)cc1.Cl	> 10 mg/kg	4.5 nM	6750 nM	939 nM						
Cl.Clc1ccc(OCC2CCN(Cc3ccccc3)CC2)cc1		8.3 nM	4210 nM	137 nM	10 mg/kg	> 10 mg/kg	8 mg/kg			
Br.O=C(CC1CCN(CC2CC2)CC1)c1ccc(F)cc1		10 nM		15 nM		1.8 mg/kg	0.35 mg/kg	15 mg/kg	1.9 mg/kg	2.4 mg/kg
Cl.c1ccc(CCCCCOCC2CCN(Cc3ccccc3)CC2)cc1	> 10 mg/kg	26 nM	1850 nM	186 nM						
Cl.c1ccc(CN2CCC(COc3ccc4ccccc4n3)CC2)cc1	< 10 mg/kg	5.6 nM	6300 nM	311 nM						
Cl.O.O=C(CC1CCN(CC2CC2)CC1)c1ccc(C(F)(F)F)cc1		45 nM	> 10000 nM	278 nM			6.6 mg/kg	> 30 mg/kg	> 30 mg/kg	
Cl.c1ccc(COCC2CCN(Cc3ccccc3)CC2)cc1	> 10 mg/kg	4 nM	> 10000 nM	> 1000 nM						
Br.O=C(CC1CCN(CC2CC2)CC1)c1ccc(-c2ccccc2)cc1		51 nM	1720 nM	547 nM		10 mg/kg	4.7 mg/kg	> 30 mg/kg	8.4 mg/kg	
Br.O=C(CC1CCN(CC2CC2)CC1)c1ccc(Cl)cc1		8 nM	2000 nM	495 nM		30 mg/kg	0.46 mg/kg	> 30 mg/kg	14 mg/kg	
Cl.c1ccc(CN2CCC(COC3CCCCC3)CC2)cc1	< 10 mg/kg	2 nM	> 10000 nM	1363 nM						
Cl.O.OC(Cc1ccc(F)cc1)C1CCN(Cc2ccccc2)CC1 (configuration not stated)		3 nM	789 nM	360 nM	> 30 mg/kg		5 mg/kg	> 30 mg/kg		
Cl.Fc1ccc(COCC2CCN(Cc3ccc(-c4ccccc4)cc3)CC2)cc1	> 10 mg/kg	14 nM	818 nM	> 1000 nM						
Cl.c1ccc(CCCCOCC2CCN(Cc3ccccc3)CC2)cc1	> 10 mg/kg	2 nM	4340 nM	224 nM						
Cl.OC(CC1CCN(Cc2ccccc2)CC1)c1ccc(F)cc1 (configuration not stated)		8 nM	5660 nM	323 nM	32 mg/kg	6.8 mg/kg	5 mg/kg	> 30 mg/kg		
Cl.Fc1ccc(OCC2CCN(CCc3ccc(Cl)cc3)CC2)cc1		5 nM	368 nM	26 nM	10 mg/kg	> 10 mg/kg	1.7 mg/kg			
OC(CCCN1CCN(c2ncc(F)cn2)CC1)c1ccc(F)cc1 (configuration not stated) [BMY-14802]		174 nM	2430 nM	410 nM		2.3 mg/kg	6 mg/kg	> 90 mg/kg	45 mg/kg	
C[C@@H]1CN(CCCn2c3ccccc3c3ccccc32)C[C@H](C)N1 [RIMCAZOLE]		820 nM		2842 nM			22 mg/kg	> 90 mg/kg	48 mg/kg	
